# SENP8 block-1 – SENP8 protease inhibitors, primary screen, biochemical, luminescence | 330,000 tested, 1.2% active | inhibition, % at 10 µM | purified SENP8, Z-RLRGG-aminoluciferin cleavage | AID 2540, 2010 | Sentrin-specific protease 8 (Homo sapiens), Q96LD8; in the data active = inhibition above about 50%
# SENP7 block – SENP7 protease inhibitors, primary screen, biochemical, luminescence, uHTS; recombinant SENP7, Z-RLRGG-aminoluciferin luminescence, 40 min; Sentrin-specific protease 7 (Homo sapiens), Q9BQF6; inhibition, % at 5 µM; 330,000 tested, 1.5% active;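 active = inhibition above about 50% at the single test dose, limit read from the data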
# SENP1 FRET inh – human SENP1 catalytic domain inhibitors, primary screen, biochemical, FRET, uHTS. 360,000 tested, 0.21% active. Sentrin-specific protease 1 (Homo sapiens), Q9P0U3. AID 624204, 2012. inhibition, % at 10 µM. recombinant SENP1 catalytic domain, CyPet-SUMO1-YPet FRET cleavage;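 active = inhibition at least 30% at 10 µM, raw YFP signal under a set limit, fluorescence ratio 0.5 to 1.5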
#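 Test system: hSENP1 catalytic domain, recombinant; Amount: 20 pM final SENP1 enzyme; Medium: Tris pH 8 buffer plus EDTA, NaCl, BME, BSA, NP40, catalase; Schedule: 50 min enzyme reaction, room temperature, light-protected; Technique: FRET fluorescence in CFP and YFP emission channels; Controls: no-enzyme wells low, DMSO-plus-enzyme wells high control.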
# Apaf-1 inh – inhibitors of human Apaf-1 apoptosome, primary screen, biochemical, DEVD-Rh110 fluorescence, uHTS; inhibition, % at 20 µM; reconstituted apoptosome caspase-3 activity; Apoptotic protease-activating factor 1 (Homo sapiens), O14727; AID 489030, 2010; 330,000 tested, 0.71% active; active = inhibition of at least 40% at 20 µM
#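 Material: biochemical Apaf-1 apoptosome reconstitution. Medium: Hepes buffer, pH 7.5. Also added: cytochrome c activation, bis-DEVD rhodamine 110 substrate. Timing: 30 min compound preincubation, 50 min activation, room temperature. Measured by: rhodamine 110 fluorescence at Ex 480/Em 540 nm.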
# SENP6 inh – SENP6 protease inhibitors, primary screen, biochemical, luminescence, uHTS. inhibition, % at 10 µM. AID 2599, 2010. 330,000 tested, 1.8% active. Recombinant SENP6 catalytic domain, aminoluciferin luminescence;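 active = inhibition above about 50% at the single tested dose, limit read from the data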
# Target sequence (Q9GZR1 628-1112 limits assumed): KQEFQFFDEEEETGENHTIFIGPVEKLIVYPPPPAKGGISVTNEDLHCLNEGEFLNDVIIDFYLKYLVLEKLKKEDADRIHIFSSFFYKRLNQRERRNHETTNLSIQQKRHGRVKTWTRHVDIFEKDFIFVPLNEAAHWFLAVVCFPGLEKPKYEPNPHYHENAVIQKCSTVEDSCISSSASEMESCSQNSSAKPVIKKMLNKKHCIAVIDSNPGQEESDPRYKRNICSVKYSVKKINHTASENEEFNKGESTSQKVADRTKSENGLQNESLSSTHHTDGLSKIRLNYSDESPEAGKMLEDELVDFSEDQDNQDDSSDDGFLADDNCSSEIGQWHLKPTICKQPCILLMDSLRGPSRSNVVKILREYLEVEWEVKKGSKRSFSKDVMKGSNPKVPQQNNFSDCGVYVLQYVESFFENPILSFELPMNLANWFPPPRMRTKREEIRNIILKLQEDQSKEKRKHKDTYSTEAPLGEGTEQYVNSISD
# SENP8 block-2 – human SENP8 protease inhibitors, primary screen, biochemical, fluorescence, Nedd8 protein substrate, uHTS | recombinant SENP8 | 360,000 tested, 0.64% active | AID 602440, 2012 | inhibition, % at 20 µM | Sentrin-specific protease 8 (Homo sapiens), Q96LD8; in the data active = inhibition mostly above about 40%, no sharp cut-off; inactive = mostly below about 27%
# SENP8 conf – SENP8 protease inhibitors, retest, confirmation, biochemical, luminescence, single concentration. Recombinant SENP8, Z-RLRGG-aminoluciferin luminescence, 60 min. shares compounds with SENP7 block. 6,200 tested, 40% active. AID 488912, 2010. inhibition, % at 12.5 µM;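 active = mean inhibition across replicates above about 50%, limit read from the data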
# SENP6 conf – SENP6 protease inhibitors, confirmation, biochemical, luminescence, single concentration; shares compounds with SENP7 block; recombinant SENP6, Z-RLRGG-aminoluciferin luminescence; inhibition, % at 12.5 µM; 6,200 tested, 58% active; AID 488915, 2010
# SENP7 confirm – SENP7 protease inhibitors, retest, confirmation, biochemical, luminescence, single concentration; shares compounds with SENP7 block; recombinant SENP7, Z-RLRGG-aminoluciferin luminescence, 40 min; inhibition, % at 12.5 µM; AID 488917, 2010; 6,200 tested, 69% active
# Casp3 SENP sel – caspase-3 protease inhibitors, confirmation, selectivity assay for SENP inhibitor project, biochemical, single concentration; shares compounds with SENP7 block; purified caspase-3, Z-DEVD-aminoluciferin luminescence, 60 min; inhibition, % at 12.5 µM; 6,200 tested, 60% active;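 active = mean inhibition above about 50%, limit read from the data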
# Target sequence (P42574 28-227 limits assumed): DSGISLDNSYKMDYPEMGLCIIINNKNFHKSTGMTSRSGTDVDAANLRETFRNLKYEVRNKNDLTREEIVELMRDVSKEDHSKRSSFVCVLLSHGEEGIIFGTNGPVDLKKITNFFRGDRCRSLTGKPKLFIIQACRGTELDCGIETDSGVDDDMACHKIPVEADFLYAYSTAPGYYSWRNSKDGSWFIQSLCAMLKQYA
# Luc interf – counter-screen for SENP inhibitors: luminescence interference | inhibition, % at 12.5 µM | 6,200 tested, 39% active | Pre-incubated SENP8/Z-RLRGG-aminoluciferin, luciferase luminescence interference | shares compounds with SENP7 block | AID 488919;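 active = mean inhibition above about 50% when retested at one dose, limit read from the data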
# Numbers stand for hits; . = inactive; / = no result shown. Only some compounds are listed: those with a hit (about 2.9% of all), similar ones and a draw of the others.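 Rule for the calls, unless noted: active = mean inhibition above about 50% in the one-dose retest (limit read from the data); inactive = the rest.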
SMILES,SENP8 block-1,SENP7 block,SENP1 FRET inh,Apaf-1 inh,SENP6 inh,SENP8 block-2,SENP8 conf,SENP6 conf,SENP7 confirm,Casp3 SENP sel,Luc interf
CC(C)(C)c1ccc(C(=O)Nc2cccnc2)cc1,53,62,.,.,69,.,.,55,86,66,62
O=C(Nc1cccc2ccccc12)N1CCN(c2ccccc2)CC1,.,.,.,.,.,.,/,/,/,/,/
O=C(O)c1ccc(/C=C2\SC(=S)N(Nc3ccccc3)C2=O)cc1,82,78,.,.,95,.,92,92,98,84,76
COc1cccc(C(=O)Cn2c(=N)n(C)c3ccccc32)c1,.,.,.,.,64,.,.,.,.,.,.
O=[N+]([O-])c1ccc(N/N=C/c2cccc(O)c2)cc1,77,53,.,.,82,.,90,89,94,.,86
Oc1cccc2ccc(/C=C/c3ccccc3Cl)nc12,88.3,83.5,.,.,98.9,.,83.0,90.1,67.0,85.5,.
Nc1ccc(/C=C/c2ccc3ncccc3c2)cc1,52,74,.,.,60,.,.,57,80,.,.
Cc1ccc(NC(=O)c2cc(N3C(=O)C=CC3=O)ccc2N2CCOCC2)cc1Cl,/,/,.,/,/,.,/,/,/,/,/
CCN(CC)CCn1c(N)cc(=O)[nH]c1=O,.,.,.,.,.,.,/,/,/,/,/
O=C(Nc1ccc2oc(-c3cccc4ccccc34)nc2c1)c1ncn[nH]1,.,.,.,.,.,.,/,/,/,/,/
O=C(O)c1ccnc(SCC(=O)c2ccccc2)c1,.,.,.,.,61,.,.,.,.,.,.
CCO[C@H]1C[C@@H](c2ccc(CC)cc2)N(S(=O)(=O)c2ccc(C)cc2)C2CC(c3ccc(CC)cc3)N(S(=O)(=O)c3ccc(C)cc3)CC21 (some centres undefined),/,/,.,/,/,.,/,/,/,/,/
Cc1cc(C)nc(Nc2nc(-c3ccccc3)cs2)n1,82,90,.,.,74,.,.,.,.,.,.
COc1ccc(NC(=O)Nc2ccc(F)c(F)c2)c(OC)c1,.,.,.,.,.,.,/,/,/,/,/
CCc1cc(C(=O)Nc2ncccc2O)sc1C,.,67,.,.,66,.,52,53,86,81,63
Cc1cc(C(=O)NNC(=O)c2ccccc2F)c2ccccc2n1,.,.,.,.,.,.,/,/,/,/,/
CC(=O)Oc1ccc(-c2nc(-c3cccnc3)no2)cc1,98,100,.,.,96,.,97,99,103,98,.
Nc1cccc2c1C(=O)N(CCOc1ccccc1F)C2=O,73,73,.,.,83,.,79,80,95,79,83
O=C(Nc1ccccn1)c1csc2c1CCCC2,.,.,.,.,.,.,/,/,/,/,/
Cc1cc(-c2cc(-c3ccccc3)on2)nc(NC2CCCC2)n1,.,.,.,.,.,.,/,/,/,/,/
CCCn1c(CN2CCN(C(=O)OCC)CC2)nc2cc([N+](=O)[O-])ccc21,.,.,.,.,.,.,/,/,/,/,/
CCOC(=O)Cc1ccc2sc(-c3ccccc3)nc2c1,95.1,99.1,.,.,96.7,.,97.8,99.0,101.6,96.6,92.4
CC(C)(C)C(=O)c1cnc(Nc2ccccc2Cl)s1,79,83,.,.,90,.,86,90,97,75,83
O=c1c2ccccc2nnn1CSc1ccccc1F,61,68,.,.,.,.,78,77,94,84,79
O=C1CCC(C(=O)OCC(=O)N2N=C3/C(=C\c4ccccc4)CCCC3C2c2ccccc2)N1 (centres undefined),/,/,.,/,/,.,/,/,/,/,/
SMILES,SENP8 block-1,SENP7 block,SENP1 FRET inh,Apaf-1 inh,SENP6 inh,SENP8 block-2,SENP8 conf,SENP6 conf,SENP7 confirm,Casp3 SENP sel,Luc interf
O=[N+]([O-])c1ccccc1N/N=C/c1ccc2c(c1)OCO2,82,96,.,.,.,.,.,.,.,.,.
CC1(C(=O)NS(=O)(=O)c2cccc(OC(F)F)c2)CCN1C(=O)Cc1cccs1 (centres undefined),/,/,.,/,/,.,/,/,/,/,/
O=C(NCCc1ccccc1)c1ccc2c(c1)OCCO2,.,80.0,.,.,71.5,.,73.0,69.8,88.8,87.1,74.9
COc1cc(NC(=O)c2c(F)cccc2F)nc(OC)n1,.,.,.,.,.,.,/,/,/,/,/
CCOC(=O)C1=CCN(S(=O)(=O)c2ccc(C)cc2)C1c1cccc(Br)c1 (centres undefined),/,/,.,/,/,.,/,/,/,/,/
NC(=O)c1cc(S(=O)(=O)N2CCCC2)ccc1OCCOc1ccccc1,.,.,.,.,.,.,/,/,/,/,/
Cc1ccc(Nc2nc3nonc3[nH]c2=O)cc1C,.,.,.,.,70.4,.,65.3,62.3,80.4,64.2,71.7
O=C(c1ccccc1)c1cnc(Nc2ccccc2Cl)s1,.,54,.,.,75,.,73,76,87,.,53
CCCNC(=O)C1(C)CCCN(C(=O)c2ccccc2OC(F)(F)F)C1 (centres undefined),/,/,.,/,/,.,/,/,/,/,/
CCOC(=O)c1cc(CC)sc1NC(=O)CN1C(=O)C(=O)N(CC(C)C)C1=O,.,.,.,.,.,.,/,/,/,/,/
O=C(Nc1ccc2c(c1)OCCO2)c1ccccn1,82,89,.,.,89,.,89,89,100,97,92
Cc1ccc(C(=O)c2cc3ccccc3o2)cc1,.,56,.,.,77,.,.,60,86,52,59
Cc1nc2ccc(NC(=O)C3(C)CCCN(C(C)C)C3)cc2o1 (centres undefined),/,/,.,/,/,.,/,/,/,/,/
